ChEMBL document CHEMBL1143374, “Solution- and solid-phase synthesis and anti-HIV activity of maslinic acid derivatives containing amino acids and peptides” (2009)
Active and inactive are the calls of the source. The calls are words filed in the database; no cut-off is given here.

Columns and labels:
[1] = tested on: Human immunodeficiency virus 1; test: Antiviral activity against HIV1 NL4-3 infected human MT2 cells assessed as viral infection at 10 uM administered 30 mins before viral challenge by luciferase reporter gene activation assay relative to control; assay type: functional
Outline: (§1)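 MT-2 cells at 10^6/mL in RPMI 1640 with 10% heat-inactivated FBS, 37 °C, 5% CO2. Cells were pretreated 30 min, then infected with VSV-pseudotyped pNL4-3.Luc.R−E− virus made in 293T cells (200 ng p24). After 20 h: PBS wash, lysis in Tris-phosphate pH 7.8 buffer, luciferase read. Value is % of untreated infected cells (100%), ±S.D.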

[2] = tested on: Human immunodeficiency virus 1; test: Antiviral activity against HIV1 NL4-3 infected human MT2 cells assessed as viral infection at 25 uM administered 30 mins before viral challenge by luciferase reporter gene activation assay relative to control; assay type: functional; outline: as §1
MT2 [3] = test: Cell cycle arrest in HIV1 NL4-3 infected human MT2 cells assessed as accumulation at G2/M phase at 10 uM administered 30 mins before viral challenge measured after 24 hrs by propidium iodide staining and flow cytometry; assay type: functional
Outline: (§2)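 MT-2 cells at 10^6/mL were pretreated 30 min, then infected 24 h with VSV-pseudotyped HIV-1 luciferase virus. Phase percentages were taken; apoptosis was scored as the sub-G0/G1 (hypodiploid) fraction.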

MT2 [4] = test: Cell cycle arrest in HIV1 NL4-3 infected human MT2 cells assessed as accumulation at G0/G1 phase at 10 uM administered 30 mins before viral challenge measured after 24 hrs by propidium iodide staining and flow cytometry; assay type: functional; outline: as §2
MT2 [5] = test: Induction of apoptosis in HIV1 NL4-3 infected human MT2 cells at 25 uM administered 30 mins before viral challenge measured after 24 hrs by propidium iodide staining and flow cytometry; assay type: functional; outline: as §2
MT2 [6] = test: Cell cycle arrest in HIV1 NL4-3 infected human MT2 cells assessed as accumulation at S phase at 25 uM administered 30 mins before viral challenge measured after 24 hrs by propidium iodide staining and flow cytometry; assay type: functional; outline: as §2
MT2 [7] = test: Cell cycle arrest in HIV1 NL4-3 infected human MT2 cells assessed as accumulation at G2/M phase at 25 uM administered 30 mins before viral challenge measured after 24 hrs by propidium iodide staining and flow cytometry; assay type: functional; outline: as §2
MT2 [8] = test: Cell cycle arrest in HIV1 NL4-3 infected human MT2 cells assessed as accumulation at S phase at 10 uM administered 30 mins before viral challenge measured after 24 hrs by propidium iodide staining and flow cytometry; assay type: functional; outline: as §2
MT2 [9] = test: Induction of apoptosis in HIV1 NL4-3 infected human MT2 cells at 10 uM administered 30 mins before viral challenge measured after 24 hrs by propidium iodide staining and flow cytometry; assay type: functional; outline: as §2
MT2 [10] = test: Cell cycle arrest in HIV1 NL4-3 infected human MT2 cells assessed as accumulation at G0/G1 phase at 25 uM administered 30 mins before viral challenge measured after 24 hrs by propidium iodide staining and flow cytometry; assay type: functional; outline: as §2
MT2 [11] = test: Induction of apoptosis in HIV1 NL4-3 infected human MT2 cells administered 30 mins before viral challenge measured after 24 hrs by propidium iodide staining and flow cytometry; assay type: functional, cell-based; outline: as §2

| SMILES | Activity [1] | Activity [2] | other results |
| --- | --- | --- | --- |
| C[C@H](NC(=O)CCCNC(=O)[C@]12CCC(C)(C)C[C@H]1C1=CC[C@@H]3[C@@]4(C)C[C@@H](O)[C@H](O)C(C)(C)[C@@H]4CC[C@@]3(C)[C@]1(C)CC2)C(=O)O | 83.7% | 50.1% | – |
| C[C@H](NC(=O)[C@]12CCC(C)(C)C[C@H]1C1=CC[C@@H]3[C@@]4(C)C[C@@H](O)[C@H](O)C(C)(C)[C@@H]4CC[C@@]3(C)[C@]1(C)CC2)C(=O)O | 124.2% | 60.9% | – |
| CC(C)[C@H](NC(=O)CCCNC(=O)[C@]12CCC(C)(C)C[C@H]1C1=CC[C@@H]3[C@@]4(C)C[C@@H](O)[C@H](O)C(C)(C)[C@@H]4CC[C@@]3(C)[C@]1(C)CC2)C(=O)O | 66.2% | 130.2% | – |
| CC1(C)CC[C@]2(C(=O)NCCCCCCCCCCC(=O)NCC(=O)O)CC[C@]3(C)C(=CC[C@@H]4[C@@]5(C)C[C@@H](O)[C@H](O)C(C)(C)[C@@H]5CC[C@]43C)[C@@H]2C1 | 85.6% | 49.8% | – |
| CC1(C)CC[C@]2(C(=O)O)CC[C@]3(C)C(=CC[C@@H]4[C@@]5(C)C[C@@H](O)[C@H](O)C(C)(C)[C@@H]5CC[C@]43C)[C@@H]2C1 [MASLINIC ACID] | 56.3% | 6.7% | Activity (MT2 [3]): 18.4%; Activity (MT2 [4]): 47.9%; Activity (MT2 [5]): 51.8%; Activity (MT2 [6]): 17.7%; Activity (MT2 [7]): 7.5%; Activity (MT2 [8]): 20.6%; Activity (MT2 [9]): 13.5%; Activity (MT2 [10]): 23.1% |
| C[C@H](NC(=O)CCCCCCCCCCNC(=O)[C@]12CCC(C)(C)C[C@H]1C1=CC[C@@H]3[C@@]4(C)C[C@@H](O)[C@H](O)C(C)(C)[C@@H]4CC[C@@]3(C)[C@]1(C)CC2)C(=O)O | 71.7% | 27.6% | – |
| COC(=O)CNC(=O)[C@]12CCC(C)(C)C[C@H]1C1=CC[C@@H]3[C@@]4(C)C[C@@H](O)[C@H](O)C(C)(C)[C@@H]4CC[C@@]3(C)[C@]1(C)CC2 | 75.5% | 56.3% | – |
| COC(=O)CCCNC(=O)[C@]12CCC(C)(C)C[C@H]1C1=CC[C@@H]3[C@@]4(C)C[C@@H](O)[C@H](O)C(C)(C)[C@@H]4CC[C@@]3(C)[C@]1(C)CC2 | 32.5% | 12% | Activity (MT2 [11]): Active |
| CC(C)[C@H](NC(=O)[C@]12CCC(C)(C)C[C@H]1C1=CC[C@@H]3[C@@]4(C)C[C@@H](O)[C@H](O)C(C)(C)[C@@H]4CC[C@@]3(C)[C@]1(C)CC2)C(=O)O | 102.8% | 121.2% | – |
| CC1(C)CC[C@]2(C(=O)NCCCC(=O)O)CC[C@]3(C)C(=CC[C@@H]4[C@@]5(C)C[C@@H](O)[C@H](O)C(C)(C)[C@@H]5CC[C@]43C)[C@@H]2C1 | 126.4% | 93.8% | – |
| CC1(C)CC[C@]2(C(=O)NCCCCCCCCCCC(=O)O)CC[C@]3(C)C(=CC[C@@H]4[C@@]5(C)C[C@@H](O)[C@H](O)C(C)(C)[C@@H]5CC[C@]43C)[C@@H]2C1 | 56.7% | 21.5% | Activity (MT2 [3]): 15.1%; Activity (MT2 [4]): 62.6%; Activity (MT2 [5]): 5.2%; Activity (MT2 [6]): 22.2%; Activity (MT2 [7]): 18.9%; Activity (MT2 [8]): 18.8%; Activity (MT2 [9]): 3.5%; Activity (MT2 [10]): 53.7% |
| COC(=O)CCCCCCCCCCNC(=O)[C@]12CCC(C)(C)C[C@H]1C1=CC[C@@H]3[C@@]4(C)C[C@@H](O)[C@H](O)C(C)(C)[C@@H]4CC[C@@]3(C)[C@]1(C)CC2 | 66.9% | 35.6% | – |
| CC(C)[C@H](NC(=O)CCCCCNC(=O)[C@]12CCC(C)(C)C[C@H]1C1=CC[C@@H]3[C@@]4(C)C[C@@H](O)[C@H](O)C(C)(C)[C@@H]4CC[C@@]3(C)[C@]1(C)CC2)C(=O)O | 83.8% | 96.5% | – |
| CC1(C)CC[C@]2(C(=O)NCCCCCC(=O)O)CC[C@]3(C)C(=CC[C@@H]4[C@@]5(C)C[C@@H](O)[C@H](O)C(C)(C)[C@@H]5CC[C@]43C)[C@@H]2C1 | 146.4% | 79.3% | – |
| CC(C)[C@H](NC(=O)CCCCCCCCCCNC(=O)[C@]12CCC(C)(C)C[C@H]1C1=CC[C@@H]3[C@@]4(C)C[C@@H](O)[C@H](O)C(C)(C)[C@@H]4CC[C@@]3(C)[C@]1(C)CC2)C(=O)O | 44.9% | 21.2% | Activity (MT2 [3]): 21.6%; Activity (MT2 [4]): 54.6%; Activity (MT2 [5]): 4.6%; Activity (MT2 [6]): 20.5%; Activity (MT2 [7]): 15.5%; Activity (MT2 [8]): 21.4%; Activity (MT2 [9]): 2.1%; Activity (MT2 [10]): 59.2% |
| CC1(C)CC[C@]2(C(=O)NCC(=O)O)CC[C@]3(C)C(=CC[C@@H]4[C@@]5(C)C[C@@H](O)[C@H](O)C(C)(C)[C@@H]5CC[C@]43C)[C@@H]2C1 | 162.1% | 130.7% | – |
| COC(=O)[C@@H](NC(=O)[C@]12CCC(C)(C)C[C@H]1C1=CC[C@@H]3[C@@]4(C)C[C@@H](O)[C@H](O)C(C)(C)[C@@H]4CC[C@@]3(C)[C@]1(C)CC2)C(C)C | 72% | 11.1% | – |
| C[C@H](NC(=O)CCCCCNC(=O)[C@]12CCC(C)(C)C[C@H]1C1=CC[C@@H]3[C@@]4(C)C[C@@H](O)[C@H](O)C(C)(C)[C@@H]4CC[C@@]3(C)[C@]1(C)CC2)C(=O)NCC(=O)O | 170.2% | 89.6% | – |
| COC(=O)[C@H](C)NC(=O)[C@]12CCC(C)(C)C[C@H]1C1=CC[C@@H]3[C@@]4(C)C[C@@H](O)[C@H](O)C(C)(C)[C@@H]4CC[C@@]3(C)[C@]1(C)CC2 | 63.6% | 8.9% | – |
| C[C@H](NC(=O)CCCCCNC(=O)[C@]12CCC(C)(C)C[C@H]1C1=CC[C@@H]3[C@@]4(C)C[C@@H](O)[C@H](O)C(C)(C)[C@@H]4CC[C@@]3(C)[C@]1(C)CC2)C(=O)O | 107% | 70.2% | – |
| COC(=O)CCCCCNC(=O)[C@]12CCC(C)(C)C[C@H]1C1=CC[C@@H]3[C@@]4(C)C[C@@H](O)[C@H](O)C(C)(C)[C@@H]4CC[C@@]3(C)[C@]1(C)CC2 | 69.6% | 36.8% | – |
| CC1(C)CC[C@]2(C(=O)NCCCCCC(=O)NCC(=O)O)CC[C@]3(C)C(=CC[C@@H]4[C@@]5(C)C[C@@H](O)[C@H](O)C(C)(C)[C@@H]5CC[C@]43C)[C@@H]2C1 | 125.7% | 122.1% | – |
| C[C@H](NC(=O)[C@]12CCC(C)(C)C[C@H]1C1=CC[C@@H]3[C@@]4(C)C[C@@H](O)[C@H](O)C(C)(C)[C@@H]4CC[C@@]3(C)[C@]1(C)CC2)C(=O)NCC(=O)O | 134.5% | 184.8% | – |
| CC1(C)CC[C@]2(C(=O)NCCCC(=O)NCC(=O)O)CC[C@]3(C)C(=CC[C@@H]4[C@@]5(C)C[C@@H](O)[C@H](O)C(C)(C)[C@@H]5CC[C@]43C)[C@@H]2C1 | 112.3% | 143.3% | – |
